In ChEMBL document CHEMBL4673214, “Synthesis and antibacterial bioactivities of cationic deacetyl linezolid amphiphiles” (Eur J Med Chem, 2018):

Experiments:
Escherichia coli = test: Antibacterial activity against Escherichia coli ATCC 25922 assessed as reduction in bacterial growth incubated 16 to 20 hrs by CLSI-based broth microdilution method; assay type: functional; conditions: time 16-20 hrs
Outline: (§1)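 Broth microdilution following CLSI, in cation-adjusted Mueller-Hinton broth. Inoculum from a 4-6 h culture (~10^8 CFU/mL), diluted to ~10^6 CFU/mL. Water stocks were serially diluted in MHB (256 to 0.5 µg/mL) and mixed 1:1 with the inoculum. Plates ran 16-20 h at 37 °C. MIC was read visually. Each concentration was tested in duplicate, and the experiment was repeated at least twice.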

[1] = Solubility of the compound in water at room temperature; assay type: physicochemical; conditions: buffer
Salmonella enterica = test: Antibacterial activity against Salmonella enterica ATCC 8387 assessed as reduction in bacterial growth incubated for 16 to 20 hrs by CLSI-based broth microdilution method; assay type: functional; conditions: time 16-20 hrs; outline: as §1
Enterococcus faecalis = test: Antibacterial activity against Enterococcus faecalis ATCC 29212 assessed as reduction in bacterial growth incubated 16 to 20 hrs by CLSI-based broth microdilution method; assay type: functional; conditions: time 16-20 hrs; outline: as §1
Staphylococcus aureus = test: Antibacterial activity against Staphylococcus aureus ATCC 29213 assessed as reduction in bacterial growth incubated for 16 to 20 hrs by CLSI-based broth microdilution method; assay type: functional; conditions: time 16-20 hrs; outline: as §1

Row | MIC (Escherichia coli) | solubility [1] | MIC (Salmonella enterica) | MIC (Enterococcus faecalis) | MIC (Staphylococcus aureus) | SMILES
1 | 128 µg/mL | Soluble | 128 µg/mL | 64 µg/mL | 128 µg/mL | CCCCCCCC[N+](C)(C)CC(=O)NC[C@H]1CN(c2ccc(N3CCOCC3)c(F)c2)C(=O)O1.[Cl-]
2 | 128 µg/mL | Soluble | > 128 µg/mL | 128 µg/mL | 64 µg/mL | CCCCCCCN(C[C@H]1CN(c2ccc(N3CCOCC3)c(F)c2)C(=O)O1)C(=O)[C@@H](N)CCCN=C(N)N.Cl.Cl.Cl
3 | 32 µg/mL | Soluble | 32 µg/mL | 8 µg/mL | 4 µg/mL | CCCCCCCCCCN(C[C@H]1CN(c2ccc(N3CCOCC3)c(F)c2)C(=O)O1)C(=O)[C@@H](N)CCCCN.Cl.Cl
